{"source": "paper PMC3529859", "about": "(Leukemia, 2012)", "type_in_all_cases": "cell-based, human", "key": {"[1]": {"system": "KIT D816V+ primary bone marrow mast cells", "settings": "1 µM (1000 nM); 7 d; SCF 100 ng/ml; KIT D816V-positive patients n=5", "how_it_was_run": "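Bone marrow mononuclear cells from patients with systemic mastocytosis (WHO criteria, IRB-approved protocol, informed consent), with KIT D816V status determined by PCR/RFLP. Cells were incubated with test compound at 0, 100 or 1000 nM in 0.1% DMSO for 7 d with SCF (100 ng/ml), then mast cell viability was assessed.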"}, "[2]": {"system": "SCF-enhanced degranulation of primary HuMCs", "test": "SCF-enhanced degranulation of HuMCs", "settings": "Ag 0.1 ng/ml + SCF 10 ng/ml; up to 1000 nM"}, "[3]": {"system": "FcεRI-mediated degranulation of primary HuMCs", "test": "FcεRI-mediated degranulation of HuMCs", "settings": "Ag 1 ng/ml; inhibition observed only at 1000 nM"}}, "data": [{"smiles": "CO[C@@H]1[C@H](N(C)C(=O)c2ccccc2)C[C@H]2O[C@]1(C)n1c3ccccc3c3c4c(c5c6ccccc6n2c5c31)C(=O)NC4", "note": "[PKC 412]", "values": [{"measurement": "reduction in the viability of mast cells", "setting": "[1]", "result": 88, "unit": "%"}]}, {"smiles": "Cc1ccc(NC(=O)c2ccc(CN3CCN(C)CC3)cc2)cc1Nc1nccc(-c2cccnc2)n1", "note": "[imatinib]", "values": [{"measurement": "effect on SCF-enhanced degranulation", "setting": "[2]", "result": "inhibited SCF-enhanced degranulation at the highest concentration"}, {"measurement": "effect on FcεRI mediated mast cell degranulation", "setting": "[3]", "result": "minimal effects"}]}]}
